Measured values as given in ChEMBL document CHEMBL1152813, “Synthesis of puromycin derivatives with backbone-elongated substrates and associated translation inhibitory activities” (Bioorg Med Chem, 2009).
pIC50: −log10 of the molar value.

Tests used:
[1] = Solubility in water; assay type: physicochemical; details: buffer
Escherichia coli = test: Inhibition of firefly luciferase mRNA translation in Escherichia coli after 1 hr relative to control; assay type: functional
Procedure, shortened: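 Reconstituted E. coli translation system translating firefly luciferase mRNA with CCPmn derivatives at 2.5–30 µM (2.5–120 µM for some), 1 h incubation. Luciferase activity (c.p.s.) read by luminescence counter; translation efficiency (%) set against a serial-dilution calibration of control luciferase translated without CCPmns; three independent experiments, standard deviations.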

Structure (SMILES)	solubility [1]	pIC50 (Escherichia coli)
C[C@H](CN)C(=O)N[C@H]1[C@@H](O)[C@H](n2cnc3c(N(C)C)ncnc32)O[C@@H]1COP(=O)(O)O	Soluble	
C[C@H](CO)C(=O)N[C@H]1[C@@H](O)[C@H](n2cnc3c(N(C)C)ncnc32)O[C@@H]1COP(=O)(O)O	Soluble	
CC(=O)N[C@H]1[C@@H](O)[C@H](n2cnc3c(N(C)C)ncnc32)O[C@@H]1COP(=O)(O)O	Soluble	
C[C@H](CO)C(=O)N[C@H]1[C@@H](O)[C@H](n2cnc3c(N(C)C)ncnc32)O[C@@H]1COP(=O)(O)O[C@H]1[C@@H](O)[C@H](n2ccc(N)nc2=O)O[C@@H]1COP(=O)(O)O[C@H]1[C@@H](O)[C@H](n2ccc(N)nc2=O)O[C@@H]1CO	Soluble	4.92
C[C@H](CN)C(=O)N[C@H]1[C@@H](O)[C@H](n2cnc3c(N(C)C)ncnc32)O[C@@H]1COP(=O)(O)O[C@H]1[C@@H](O)[C@H](n2ccc(N)nc2=O)O[C@@H]1COP(=O)(O)O[C@H]1[C@@H](O)[C@H](n2ccc(N)nc2=O)O[C@@H]1CO	Soluble	4.48
CC(=O)N[C@H]1[C@@H](O)[C@H](n2cnc3c(N(C)C)ncnc32)O[C@@H]1COP(=O)(O)O[C@H]1[C@@H](O)[C@H](n2ccc(N)nc2=O)O[C@@H]1COP(=O)(O)O[C@H]1[C@@H](O)[C@H](n2ccc(N)nc2=O)O[C@@H]1CO	Soluble	4.18
COc1ccc(C[C@H](N)C(=O)N[C@H]2[C@@H](O)[C@H](n3cnc4c(N(C)C)ncnc43)O[C@@H]2COP(=O)(O)O[C@H]2[C@@H](O)[C@H](n3ccc(N)nc3=O)O[C@@H]2COP(=O)(O)O[C@H]2[C@@H](O)[C@H](n3ccc(N)nc3=O)O[C@@H]2CO)cc1	Soluble	5.30
CN(C)c1ncnc2c1ncn2[C@@H]1O[C@H](CO)[C@@H](NC(=O)CCO)[C@H]1O	Insoluble	
